Among the data in ChEMBL document CHEMBL4145546, “A multidisciplinary study of 3-(β-d-glucopyranosyl)-5-substituted-1,2,4-triazole derivatives as glycogen phosphorylase inhibitors: Computation, synthesis, crystallography and kinetics reveal new potent inhibitors” (Eur J Med Chem, 2018) are Ki and inhibition values, retold here.

Assay [1] can be described thus: Inhibition of glycogen phosphorylase (unknown origin). Also on record: species or system Homo sapiens.
The target in assay [2] is T1, Glycogen phosphorylase, liver form (Homo sapiens, UniProt P06737).
T1 sequence (P06737 whole entry): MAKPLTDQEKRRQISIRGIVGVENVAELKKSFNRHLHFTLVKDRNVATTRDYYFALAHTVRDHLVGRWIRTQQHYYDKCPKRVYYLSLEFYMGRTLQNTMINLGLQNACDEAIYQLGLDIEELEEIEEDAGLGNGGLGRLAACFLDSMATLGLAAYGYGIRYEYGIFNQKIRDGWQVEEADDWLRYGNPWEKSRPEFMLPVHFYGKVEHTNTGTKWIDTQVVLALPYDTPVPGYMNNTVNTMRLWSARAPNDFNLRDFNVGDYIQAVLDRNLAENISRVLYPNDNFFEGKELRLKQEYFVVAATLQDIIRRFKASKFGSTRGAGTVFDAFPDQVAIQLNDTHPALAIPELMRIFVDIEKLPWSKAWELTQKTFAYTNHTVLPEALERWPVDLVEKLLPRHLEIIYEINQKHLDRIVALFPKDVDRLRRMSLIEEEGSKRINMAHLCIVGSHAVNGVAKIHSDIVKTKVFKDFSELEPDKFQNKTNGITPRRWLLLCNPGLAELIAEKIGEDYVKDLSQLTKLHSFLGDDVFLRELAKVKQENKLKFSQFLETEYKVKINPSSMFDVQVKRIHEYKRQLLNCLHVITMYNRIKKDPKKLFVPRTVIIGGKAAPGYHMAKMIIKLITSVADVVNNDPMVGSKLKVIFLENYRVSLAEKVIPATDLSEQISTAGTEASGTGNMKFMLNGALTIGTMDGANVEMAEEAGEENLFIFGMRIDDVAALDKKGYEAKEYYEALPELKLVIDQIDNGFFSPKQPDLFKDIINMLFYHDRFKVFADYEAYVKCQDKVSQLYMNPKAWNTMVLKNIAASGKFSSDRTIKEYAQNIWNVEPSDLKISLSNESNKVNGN
Nature of the assay: Inhibition of human liver glycogen phosphorylase-a assessed as release of inorganic phosphate using glucose-1-phosphate as substrate in presence of glycogen by spectrophotometric method. The method in brief:
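Human liver GPa (1 μg/mL) assayed at 30 °C toward glycogen synthesis in 30 mM imidazole/HCl pH 6.8 with 60 mM KCl, 0.6 mM EDTA, 0.6 mM DTT, 0.2% w/v glycogen, no AMP, and varied Glc-1-P and inhibitor. Orthophosphate release was read spectrophotometrically at five time points; kinetic parameters were fitted by non-linear regression.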

The target in assay [3] is T2, Glycogen phosphorylase, muscle form (Oryctolagus cuniculus, UniProt P00489).
T2 sequence (P00489 whole entry): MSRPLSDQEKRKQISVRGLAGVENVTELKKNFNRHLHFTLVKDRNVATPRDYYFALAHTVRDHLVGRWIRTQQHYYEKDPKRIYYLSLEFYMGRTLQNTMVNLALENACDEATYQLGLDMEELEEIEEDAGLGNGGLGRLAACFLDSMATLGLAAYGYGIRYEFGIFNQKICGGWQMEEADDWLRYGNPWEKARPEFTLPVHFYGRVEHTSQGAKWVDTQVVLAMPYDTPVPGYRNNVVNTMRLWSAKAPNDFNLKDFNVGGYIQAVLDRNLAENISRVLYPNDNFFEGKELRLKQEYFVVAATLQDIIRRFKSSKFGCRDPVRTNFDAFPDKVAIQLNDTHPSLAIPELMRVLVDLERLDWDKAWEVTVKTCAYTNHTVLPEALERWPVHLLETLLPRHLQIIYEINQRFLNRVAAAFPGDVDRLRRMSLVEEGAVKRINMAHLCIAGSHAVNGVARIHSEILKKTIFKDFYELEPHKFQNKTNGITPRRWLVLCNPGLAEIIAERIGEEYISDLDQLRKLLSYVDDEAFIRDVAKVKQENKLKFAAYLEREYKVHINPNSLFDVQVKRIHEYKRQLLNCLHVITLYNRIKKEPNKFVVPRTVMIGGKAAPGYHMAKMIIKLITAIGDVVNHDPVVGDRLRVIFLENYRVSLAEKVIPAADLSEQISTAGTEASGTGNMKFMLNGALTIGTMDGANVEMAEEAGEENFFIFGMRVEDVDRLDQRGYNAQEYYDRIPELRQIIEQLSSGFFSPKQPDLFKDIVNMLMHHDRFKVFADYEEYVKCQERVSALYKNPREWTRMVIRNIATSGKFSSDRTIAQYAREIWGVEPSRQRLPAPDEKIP
Nature of the assay: Inhibition of rabbit muscle glycogen phosphorylase-a assessed as release of inorganic phosphate using glucose-1-phosphate as substrate in presence of glycogen by spectrophotometric method. The method in brief:
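Rabbit muscle GPa was made by phosphorylating purified rabbit skeletal muscle GPb and used at 3 μg/mL, without AMP. Buffer was 30 mM imidazole/HCl pH 6.8 with 60 mM KCl, 0.6 mM EDTA, 0.6 mM DTT and 0.2% w/v glycogen, with varied Glc-1-P and inhibitor, at 30 °C. Phosphate release was measured spectrophotometrically at five intervals, and data were fitted non-linearly.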

Assay [4] concerns the target T2, Glycogen phosphorylase, muscle form. Nature of the assay: Inhibition of rabbit muscle glycogen phosphorylase-b assessed as release of inorganic phosphate using glucose-1-phosphate as substrate in presence of AMP and glycogen by spectrophotometric method. The method, boiled down: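 GPb was purified from rabbit skeletal muscle and used at 3 μg/mL at 30 °C, synthesis direction. Medium was 30 mM imidazole/HCl pH 6.8, 60 mM KCl, 0.6 mM EDTA, 0.6 mM DTT, 0.2% w/v glycogen and 1 mM AMP, with Glc-1-P and inhibitor varied. Initial rates came from pseudo-first-order constants of spectrophotometric phosphate release at five time points, fitted by non-linear regression.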

Assay [5] concerns the target T3, Glycogen phosphorylase, muscle form (Oryctolagus cuniculus) (UniProt P00489).
T3 sequence (whole entry): T2 sequence (P00489 whole entry)
Nature of the assay: Inhibition of rabbit muscle glycogen phosphorylase-b at 625 uM assessed as release of inorganic phosphate using glucose-1-phosphate as substrate in presence of AMP and glycogen by spectrophotometric method.

The structures appear in SMILES notation. The source made the active and inactive calls. The calls are words filed in the database; no cut-off is given here.

`OC[C@H]1O[C@H](O)[C@H](O)[C@@H](O)[C@@H]1O` gave a Ki in assay [1] of […].

Regarding `OC[C@H]1O[C@@H](c2nc(-c3ccc(-c4ccccc4)cc3)n[nH]2)[C@H](O)[C@@H](O)[C@@H]1O`, the inhibitory constant (Ki) in assay [2] turned out to be 2.23 µM; in assay [3] it was 2.09 µM; in assay [4], 2.38 µM.

As for `OC[C@H]1O[C@@H](c2nc(-c3cccc(-c4ccccc4)c3)n[nH]2)[C@H](O)[C@@H](O)[C@@H]1O`, the Ki in assay [4] was determined as 68.2 µM.

For `OC[C@H]1O[C@@H](c2nc(-c3ccc4cc5ccccc5cc4c3)n[nH]2)[C@H](O)[C@@H](O)[C@@H]1O`, the Ki in assay [4] was found to be 20 µM.

Regarding `OC[C@H]1O[C@@H](c2nc(-c3ccc4c(c3)Cc3ccccc3-4)n[nH]2)[C@H](O)[C@@H](O)[C@@H]1O`, the Ki in assay [2] came out at 2.02 µM; in assay [3], 0.84 µM; in assay [4], 1.19 µM.

`CN(C)/C=N/S(=O)(=O)c1ccc(-c2n[nH]c([C@@H]3O[C@H](CO)[C@@H](O)[C@H](O)[C@H]3O)n2)cc1`: the inhibition result in assay [5] is “inactive”.

For `O=C(O)c1ccc(-c2ccc(-c3n[nH]c([C@@H]4O[C@H](CO)[C@@H](O)[C@H](O)[C@H]4O)n3)cc2)cc1`, the Ki in assay [2] is 2.67 µM; in assay [3] it was 0.98 µM; in assay [4] it was 4.42 µM.

With `OC[C@H]1O[C@@H](c2nc(-c3ccc4ccc5cccc6ccc3c4c56)n[nH]2)[C@H](O)[C@@H](O)[C@@H]1O`, the Ki in assay [4] was above 1500 µM.

As to `NS(=O)(=O)c1ccc(-c2n[nH]c([C@@H]3O[C@H](CO)[C@@H](O)[C@H](O)[C@H]3O)n2)cc1`, in assay [4], the Ki was determined as 98.2 µM.

Take `O=C(O)c1ccc2cc(-c3n[nH]c([C@@H]4O[C@H](CO)[C@@H](O)[C@H](O)[C@H]4O)n3)ccc2c1`: the Ki in assay [2] stood at 3.88 µM; in assay [3], 0.78 µM; in assay [4], 5.05 µM.

Take `OC[C@H]1O[C@@H](c2nc(-c3cccc4ccccc34)n[nH]2)[C@H](O)[C@@H](O)[C@@H]1O`: the inhibition constant Ki turned out to be 8.91 µM in assay [2], 3.38 µM in assay [3] and 11.5 µM in assay [4].

A word on the Ki: it is the dissociation constant of the complex between target and ligand, obtained from inhibition or displacement.
